Assay results published in ChEMBL document CHEMBL1125136, “Quinolone antibacterial agents substituted at the 7-position with spiroamines. Synthesis and structure-activity relationships” (1990).
Converted amounts (≈) assume the structure as drawn.

Columns and labels:
[1] = system: Pseudomonas; experiment: Evaluated for minimum inhibitory concentration against gram-negative bacteria Pseudomonas rettgeri H1771; format: functional
Summary of the method: (§1)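 Broth microdilution MIC by standard technique. Values come from duplicate experiments and are stated as accurate to ±50%.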

[2] = system: Enterococcus faecalis; experiment: Evaluated for minimum inhibitory concentration against gram-positive bacteria Staphylococcus faecalis MGH-2
[3] = system: Pseudomonas aeruginosa; experiment: Evaluated for minimum inhibitory concentration against gram-negative bacteria Pseudomonas aeruginosa UI-18; format: functional; summary of the method: as §1
[4] = system: Streptococcus pyogenes; experiment: Evaluated for minimum inhibitory concentration against gram-positive bacteria Streptococcus pyogenes C203
[5] = system: Escherichia coli; experiment: Evaluated for minimum inhibitory concentration against gram-negative bacteria Escherichia coli Vogel; format: functional; summary of the method: as §1
[6] = system: Escherichia coli; experiment: Evaluated for minimum concentration needed to produce linear DNA at an intensity relative to oxolinic acid at 10 mg/mL. by gyrase mediated cleavage of DNA in Escherichia coli 560.; format: functional; details: read-out: MIC
[7] = Evaluated for minimum inhibitory concentration against […] bacteria […] SV-1; format: functional; summary of the method: as §1
[8] = system: Staphylococcus aureus; experiment: Evaluated for minimum inhibitory concentration against […] bacteria Staphylococcus aureus H228; format: functional; summary of the method: as §1
[9] = system: Klebsiella pneumoniae; experiment: Evaluated for minimum inhibitory concentration against gram-negative bacteria Klebsiella pneumoniae MGH-2; format: functional; summary of the method: as §1
[10] = system: Enterobacter cloacae; experiment: Evaluated for minimum inhibitory concentration against gram-negative bacteria Enterobacter cloacae HA 2646; format: functional
[11] = system: Staphylococcus aureus; experiment: Evaluated for minimum inhibitory concentration against […] bacteria Staphylococcus aureus UC-76; format: functional; summary of the method: as §1
[12] = system: Escherichia coli; experiment: In vivo protective dose was determined in mouse protection assay in Escherichia coli Vogel after subcutaneous administration; format: functional; details: sc, read-out: PD50
Summary of the method: (§2)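 Female Charles River CD-1 mice were given an acute, lethal, systemic infection. A single dose of compound was given at the time of challenge, by the route stated in the line, with 16 animals per dose level. The read-out is the median protective dose (PD50, mg/kg). Per the footnote, values come from 16 animals per test, with a mean variation of ±34%.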

[13] = system: Escherichia coli; experiment: In vivo protective dose for mouse protection assay in Escherichia coli Vogel after peroral administration; format: functional; details: po, read-out: PD50; summary of the method: as §2

Structure (SMILES)	MIC [1] [µg/mL]	MIC [2] [µg/mL]	MIC [3] [µg/mL]	MIC [4] [µg/mL]	MIC [5] [µg/mL]	minimum concentration for gyrase-mediated DNA cleavage [6] [µg/mL]	MIC [7] [µg/mL]	MIC [8] [µg/mL]	MIC [9] [µg/mL]	MIC [10] [µg/mL]	MIC [11] [µg/mL]	ED50 [12] [mg/kg]	ED50 [13] [mg/kg]
CCNCC1CCN(c2c(F)cc3c(=O)c(C(=O)O)cn(C4CC4)c3c2F)C1 (stereo not given) [PD-117558]	0.2 (≈ 0.511 µM)	0.025 (≈ 0.0639 µM)	0.4 (≈ 1.02 µM)	0.025 (≈ 0.0639 µM)	0.05 (≈ 0.128 µM)	0.25	0.025 (≈ 0.0639 µM)	0.025 (≈ 0.0639 µM)	0.1 (≈ 0.255 µM)	0.1 (≈ 0.255 µM)	0.006 (≈ 0.0153 µM)	–	–
CC1COc2c(N3CCC4(CCN(C)C4)C3)c(F)c(N)c3c(=O)c(C(=O)O)cn1c23 (stereo not given)	6.3 (≈ 15.1 µM)	0.4 (≈ 0.96 µM)	12.5 (≈ 30 µM)	0.2 (≈ 0.48 µM)	0.4 (≈ 0.96 µM)	1	0.4 (≈ 0.96 µM)	0.4 (≈ 0.96 µM)	0.8 (≈ 1.92 µM)	0.4 (≈ 0.96 µM)	0.1 (≈ 0.24 µM)	–	–
CCn1cc(C(=O)O)c(=O)c2cc(F)c(N3CCNCC3)cc21 [NORFLOXACIN]	0.2 (≈ 0.626 µM)	3.1 (≈ 9.71 µM)	0.8 (≈ 2.51 µM)	3.1 (≈ 9.71 µM)	0.1 (≈ 0.313 µM)	5.2	3.1 (≈ 9.71 µM)	3.1 (≈ 9.71 µM)	0.2 (≈ 0.626 µM)	0.1 (≈ 0.313 µM)	0.4 (≈ 1.25 µM)	–	–
NC1CCN(c2c(F)cc3c(=O)c(C(=O)O)cn(C4CC4)c3c2F)C1 (stereo not given)	0.05 (≈ 0.143 µM)	0.05 (≈ 0.143 µM)	0.1 (≈ 0.286 µM)	0.25 (≈ 0.716 µM)	0.013 (≈ 0.0372 µM)	0.1	0.05 (≈ 0.143 µM)	0.05 (≈ 0.143 µM)	0.025 (≈ 0.0716 µM)	0.025 (≈ 0.0716 µM)	0.025 (≈ 0.0716 µM)	–	–
CCn1cc(C(=O)O)c(=O)c2cc(F)c(N3CCCC4(CCCNC4)C3)nc21 (stereo not given)	100 (≈ 257 µM)	12.5 (≈ 32.2 µM)	50 (≈ 129 µM)	50 (≈ 129 µM)	12.5 (≈ 32.2 µM)	50	12.5 (≈ 32.2 µM)	6.3 (≈ 16.2 µM)	25 (≈ 64.4 µM)	25 (≈ 64.4 µM)	3.1 (≈ 7.98 µM)	–	–
CCNCC1CCN(c2c(F)cc3c(=O)c(C(=O)O)cn(CC)c3c2F)C1 (stereo not given) [MERAFLOXACIN]	0.4 (≈ 1.05 µM)	0.1 (≈ 0.264 µM)	1.6 (≈ 4.22 µM)	0.1 (≈ 0.264 µM)	0.1 (≈ 0.264 µM)	2.5	0.1 (≈ 0.264 µM)	0.1 (≈ 0.264 µM)	0.2 (≈ 0.527 µM)	0.2 (≈ 0.527 µM)	0.05 (≈ 0.132 µM)	–	–
CC1COc2c(N3CCN(C)CC3)c(F)cc3c(=O)c(C(=O)O)cn1c23 (stereo not given) [OFLOXACIN]	0.4 (≈ 1.11 µM)	6.3 (≈ 17.4 µM)	1.6 (≈ 4.43 µM)	3.1 (≈ 8.58 µM)	0.2 (≈ 0.553 µM)	6.2	0.4 (≈ 1.11 µM)	3.1 (≈ 8.58 µM)	0.2 (≈ 0.553 µM)	0.1 (≈ 0.277 µM)	0.4 (≈ 1.11 µM)	–	–
CCn1cc(C(=O)O)c(=O)c2cc(F)c(N3CCC4(CCN(C)C4)C3)cc21 (stereo not given)	3.1 (≈ 8.3 µM)	0.4 (≈ 1.07 µM)	3.1 (≈ 8.3 µM)	0.4 (≈ 1.07 µM)	0.2 (≈ 0.536 µM)	5	0.4 (≈ 1.07 µM)	0.8 (≈ 2.14 µM)	0.8 (≈ 2.14 µM)	0.2 (≈ 0.536 µM)	0.1 (≈ 0.268 µM)	–	–
CCn1cc(C(=O)O)c(=O)c2c(F)c(F)c(N3CCC4(CCN(C)C4)C3)c(F)c21 (stereo not given)	6.3 (≈ 15.4 µM)	1.6 (≈ 3.91 µM)	6.3 (≈ 15.4 µM)	1.6 (≈ 3.91 µM)	0.8 (≈ 1.95 µM)	5	0.8 (≈ 1.95 µM)	0.8 (≈ 1.95 µM)	1.6 (≈ 3.91 µM)	0.8 (≈ 1.95 µM)	0.2 (≈ 0.489 µM)	12.5	22
O=C(O)c1cn(C2CC2)c2c(F)c(N3CCC4(CCCN4)C3)c(F)cc2c1=O (stereo not given)	0.8 (≈ 2.05 µM)	0.4 (≈ 1.03 µM)	0.2 (≈ 0.514 µM)	0.4 (≈ 1.03 µM)	0.025 (≈ 0.0642 µM)	0.5	0.4 (≈ 1.03 µM)	0.05 (≈ 0.128 µM)	0.1 (≈ 0.257 µM)	0.025 (≈ 0.0642 µM)	0.4 (≈ 1.03 µM)	1	4
O=C(O)c1cn(C2CC2)c2cc(N3CCNCC3)c(F)cc2c1=O [CIPROFLOXACIN]	0.025 (≈ 0.0754 µM)	0.4 (≈ 1.21 µM)	0.1 (≈ 0.302 µM)	0.2 (≈ 0.604 µM)	0.025 (≈ 0.0754 µM)	–	0.4 (≈ 1.21 µM)	1.6 (≈ 4.83 µM)	0.025 (≈ 0.0754 µM)	–	0.1 (≈ 0.302 µM)	–	–
CCN1CCC2(CCN(c3c(F)cc4c(=O)c(C(=O)O)cn(C5CC5)c4c3F)C2)C1 (stereo not given)	0.4 (≈ 0.958 µM)	0.1 (≈ 0.24 µM)	1.6 (≈ 3.83 µM)	0.2 (≈ 0.479 µM)	0.1 (≈ 0.24 µM)	0.5	0.2 (≈ 0.479 µM)	0.1 (≈ 0.24 µM)	0.2 (≈ 0.479 µM)	0.2 (≈ 0.479 µM)	0.025 (≈ 0.0599 µM)	–	–
CCn1cc(C(=O)O)c(=O)c2cc(F)c(N3CCC(N)C3)c(F)c21 (stereo not given)	0.2 (≈ 0.593 µM)	0.8 (≈ 2.37 µM)	0.4 (≈ 1.19 µM)	0.4 (≈ 1.19 µM)	0.05 (≈ 0.148 µM)	1	0.4 (≈ 1.19 µM)	0.4 (≈ 1.19 µM)	0.2 (≈ 0.593 µM)	0.1 (≈ 0.296 µM)	0.05 (≈ 0.148 µM)	–	–
CCn1cc(C(=O)O)c(=O)c2cc(F)c(N3CCC4(CCCN4)C3)c(F)c21.Cl (stereo not given)	0.8	3.1	1.6	1.6	0.2	2.5	1.6	1.6	0.4	0.2	0.8	–	–
O=C(O)c1cn(C2CC2)c2c(F)c(N3CCC4(CCNC4)C3)c(F)cc2c1=O (stereo not given)	0.8 (≈ 2.05 µM)	0.4 (≈ 1.03 µM)	1.6 (≈ 4.11 µM)	0.025 (≈ 0.0642 µM)	0.2 (≈ 0.514 µM)	0.1	0.1 (≈ 0.257 µM)	0.2 (≈ 0.514 µM)	0.4 (≈ 1.03 µM)	0.2 (≈ 0.514 µM)	0.025 (≈ 0.0642 µM)	7	> 100
CCn1cc(C(=O)O)c(=O)c2cc(F)c(N3CCC4(CCNC4)C3)c(F)c21 (stereo not given)	1.6 (≈ 4.24 µM)	0.2 (≈ 0.53 µM)	0.8 (≈ 2.12 µM)	0.1 (≈ 0.265 µM)	0.1 (≈ 0.265 µM)	2.5	0.2 (≈ 0.53 µM)	0.1 (≈ 0.265 µM)	0.2 (≈ 0.53 µM)	0.2 (≈ 0.53 µM)	0.05 (≈ 0.132 µM)	15	> 100
CCn1cc(C(=O)O)c(=O)c2cc(F)c(N3CCC4(CCNC4)C3)nc21.Cl (stereo not given)	12.5	1.6	0.8	0.2	0.8	5	0.8	3.1	3.1	0.8	0.4	28	> 100
